Reference: ChEMBL document CHEMBL4368909, “Identification of Dihydrofuro[3,4- d]pyrimidine Derivatives as Novel HIV-1 Non-Nucleoside Reverse Transcriptase Inhibitors with Promising Antiviral Activities and Desirable Physicochemical Properties” (J Med Chem, 2019)
Converted amounts (≈) assume the structure as drawn.

What was measured:
[1] = system: Human immunodeficiency virus 1; test: Antiviral activity against wild type HIV1 3B infected in human MT4 cells assessed as reduction in virus-induced cytopathic effect after 5 days by MTT assay; assay type: functional, organism-based; conditions: Human immunodeficiency virus 1, 3B, MT4, 120 h
[2] = system: Human immunodeficiency virus 1; test: Antiviral activity against HIV1 RES056 infected in human MT4 cells assessed as reduction in virus-induced cytopathic effect after 5 days by MTT assay; assay type: functional, organism-based; conditions: Human immunodeficiency virus 1, RES056, MT4, 120 h
[3] = system: Human immunodeficiency virus 1; test: Resistance factor, ratio of EC50 for HIV1 harboring reverse transcriptase K103N mutant to EC50 for wild type HIV1; assay type: functional
In short: (§1)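 The resistance factor is the EC50 against the mutant strain divided by the EC50 against wild-type HIV-1. Both were measured in MT-4 cells by MTT read-out of protection from virus-induced cytopathicity.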

[4] = system: Human immunodeficiency virus 1; test: Antiviral activity against HIV1 harboring reverse transcriptase K103N mutant infected in human MT4 cells assessed as reduction in virus-induced cytopathic effect after 5 days by MTT assay; assay type: functional, organism-based; conditions: Human immunodeficiency virus 1, MT4, 120 h
[5] = system: Human immunodeficiency virus 2; test: Antiviral activity against HIV2 ROD infected in human MT4 cells assessed as reduction in virus-induced cytopathic effect after 5 days by MTT assay; conditions: Human immunodeficiency virus 2, ISOLATE ROD, MT4, 120 h
[6] = system: Human immunodeficiency virus 1; test: Antiviral activity against HIV1 harboring reverse transcriptase L100I mutant infected in human MT4 cells assessed as reduction in virus-induced cytopathic effect after 5 days by MTT assay; assay type: functional, organism-based; conditions: Human immunodeficiency virus 1, MT4, 120 h
[7] = system: Human immunodeficiency virus 1; test: Antiviral activity against HIV1 harboring reverse transcriptase Y181C mutant infected in human MT4 cells assessed as reduction in virus-induced cytopathic effect after 5 days by MTT assay; assay type: functional, organism-based; conditions: Human immunodeficiency virus 1, MT4, 120 h
[8] = system: Human immunodeficiency virus 1; test: Antiviral activity against HIV1 harboring reverse transcriptase E138K mutant infected in human MT4 cells assessed as reduction in virus-induced cytopathic effect after 5 days by MTT assay; assay type: functional, organism-based; conditions: Human immunodeficiency virus 1, MT4, 120 h
[9] = system: Human immunodeficiency virus 1; test: Resistance factor, ratio of EC50 for HIV1 harboring reverse transcriptase F227L/V106A double mutant to EC50 for wild type HIV1; assay type: functional; in short: as §1
[10] = system: Human immunodeficiency virus 1; test: Antiviral activity against HIV1 harboring reverse transcriptase Y188L mutant infected in human MT4 cells assessed as reduction in virus-induced cytopathic effect after 5 days by MTT assay; assay type: functional, organism-based; conditions: Human immunodeficiency virus 1, MT4, 120 h
[11] = system: Human immunodeficiency virus 1; test: Resistance factor, ratio of EC50 for HIV1 harboring reverse transcriptase Y188L mutant to EC50 for wild type HIV1; assay type: functional; in short: as §1
[12] = system: Human immunodeficiency virus 1; test: Antiviral activity against HIV1 harboring reverse transcriptase F227L/V106A double mutant infected in human MT4 cells assessed as reduction in virus-induced cytopathic effect after 5 days by MTT assay; assay type: functional, organism-based; conditions: Human immunodeficiency virus 1, MT4, 120 h
[13] = system: Human immunodeficiency virus 1; test: Resistance factor, ratio of EC50 for HIV1 harboring reverse transcriptase Y181C mutant to EC50 for wild type HIV1; assay type: functional; in short: as §1
MT4 = test: Cytotoxicity against human MT4 cells after 5 days by MTT assay; assay type: cell-based; conditions: mt4, 120 h
[14] = system: Human immunodeficiency virus 1; test: Resistance factor, ratio of EC50 for HIV1 harboring reverse transcriptase E138K mutant to EC50 for wild type HIV1; assay type: functional; in short: as §1
[15] = system: Human immunodeficiency virus 1; test: Resistance factor, ratio of EC50 for HIV1 harboring reverse transcriptase L100I mutant to EC50 for wild type HIV1; assay type: functional; in short: as §1
[16] = target: Human immunodeficiency virus type 1 reverse transcriptase (Human immunodeficiency virus 1, UniProt Q72547); test: Inhibition of recombinant HIV1 reverse transcriptase using (DIG)-dUTP and biotin-labeled dNTPs as substrate after 1 hr by ELISA
[17] = Selectivity ratio of CC50 for human MT4 cells to EC50 for HIV1 RES056 infected in human MT4 cells; assay type: toxicity, cell-based; conditions: read-out: Ratio CC50/EC50
[18] = Selectivity ratio of CC50 for human MT4 cells to EC50 for HIV1 3B infected in human MT4 cells; assay type: toxicity, cell-based; conditions: read-out: Ratio CC50/EC50
[19] = Selectivity ratio of CC50 for human TZM-bl cells to EC50 for HIV1 NL4-3 infected in human TZM-bl cells; assay type: toxicity, cell-based; conditions: read-out: Ratio CC50/EC50
In short: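 The selectivity index is CC50/EC50 in TZM-bl cells against NL4-3. […] The highest concentration tested was 125 ng/mL.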

TZM = test: Cytotoxicity against human TZM-bl cells after 4 days by XTT assay; assay type: cell-based; conditions: 96 h
[20] = Aqueous solubility of the compound in FASSIF by HPLC analysis; assay type: physicochemical; conditions: simulated gi fluid
In short: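 Solubility read by HPLC in fasted state simulated intestinal fluid (FaSSIF).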

[21] = Aqueous solubility of the compound at pH at 7 by HPLC analysis; assay type: physicochemical; conditions: buffer, pH 7
In short: (§2)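 Aqueous solubility read by HPLC in buffer at pH 2.0, 7.0 or 7.4.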

[22] = Aqueous solubility of the compound at pH at 7.4 by HPLC analysis; assay type: physicochemical; conditions: buffer, pH 7.4; in short: as §2
[23] = Aqueous solubility of the compound at pH at 2 by HPLC analysis; assay type: physicochemical; conditions: buffer, pH 2; in short: as §2
[24] = system: Human immunodeficiency virus 1; test: Antiviral activity against HIV1 NL4-3 infected in human TZM-bl cells after 2 days by luciferase-bright glo assay; assay type: functional, organism-based; conditions: Human immunodeficiency virus 1, NL4-3, TZM-bl, 48 h
[25] = Selectivity ratio of CC50 for human MT4 cells to EC50 for HIV1 harboring reverse transcriptase L100I mutant infected in human MT4 cells; assay type: toxicity, cell-based; conditions: read-out: Ratio CC50/EC50
[26] = Selectivity ratio of CC50 for human MT4 cells to EC50 for HIV1 harboring reverse transcriptase E138K mutant infected in human MT4 cells; assay type: toxicity, cell-based; conditions: read-out: Ratio CC50/EC50
[27] = Selectivity ratio of CC50 for human MT4 cells to EC50 for HIV1 harboring reverse transcriptase Y181C mutant infected in human MT4 cells; assay type: toxicity, cell-based; conditions: read-out: Ratio CC50/EC50
[28] = Selectivity ratio of CC50 for human MT4 cells to EC50 for HIV1 harboring reverse transcriptase Y188L mutant infected in human MT4 cells; assay type: toxicity, cell-based; conditions: read-out: Ratio CC50/EC50
[29] = Selectivity ratio of CC50 for human MT4 cells to EC50 for HIV1 harboring reverse transcriptase F227L/V106A double mutant infected in human MT4 cells; assay type: toxicity, cell-based; conditions: read-out: Ratio CC50/EC50
[30] = Selectivity ratio of CC50 for human MT4 cells to EC50 for HIV1 harboring reverse transcriptase K103N mutant infected in human MT4 cells; assay type: toxicity, cell-based; conditions: read-out: Ratio CC50/EC50

Structure (SMILES)	EC50 [1] [nM]	EC50 [2] [nM]	Ratio EC50 [3]	EC50 [4] [nM]	EC50 [5] [nM]	EC50 [6] [nM]	EC50 [7] [nM]	EC50 [8] [nM]	Ratio EC50 [9]	EC50 [10] [nM]	Ratio EC50 [11]	EC50 [12] [nM]	Ratio EC50 [13]	CC50 (MT4) [nM]	Ratio EC50 [14]	Ratio EC50 [15]	IC50 [16] [nM]	selectivity ratio [17]	selectivity ratio [18]	also measured
Cc1cc(C#N)cc(C)c1Oc1nc(NC2CCN(Cc3ccc(S(N)(=O)=O)cc3)CC2)nc2c1SCCC2	2.7	40.6	1.9	5.2	> 148000	12.9	10.4	8.5	8.3	8	3	22.3	3.8	≥ 148000	3.1	4.7				
Cc1cc(C#N)cc(C)c1Oc1nc(NC2CCN(Cc3cccc(C(N)=O)c3)CC2)nc2c1CCC2	2	26800			> 205000									205000			241	9	124000	
Cc1cc(C#N)cc(C)c1Oc1nc(NC2CCN(Cc3ccc(S(N)(=O)=O)cc3)CC2)nc2c1CCC2	1.1	25.8	10	11	58300	5.9	14.2	42.3	32.3	14	12.7	35.6	12.9	> 234000	38.4	5.3	91			
Cc1cc(C#N)cc(C)c1Oc1nc(NC2CCN(Cc3ccc(S(C)(=O)=O)cc3)CC2)nc2c1SCC2	5.9	46.6			13500									11900			130	257	2020	
Cc1cc(C#N)cc(C)c1Oc1nc(NC2CCN(Cc3ccc(S(N)(=O)=O)cc3)CC2)nc2ccsc12																				selectivity ratio [19]: 196; CC50 (TZM): > 227 nM; solubility [20]: 1.24 µg/mL (≈ 2.26 µM); solubility [21]: 0.05 µg/mL (≈ 0.0911 µM); solubility [22]: < 1 µg/mL; solubility [23]: 190 µg/mL (≈ 346 µM); EC50 [24]: 1.16 nM
Cc1cc(C#N)cc(C)c1Oc1nc(NC2CCN(Cc3ccncc3)CC2)nc2c1CCCC2	8.6	172			21700									75800			72	440	8750	
Cc1cc(C#N)cc(C)c1Oc1nc(NC2CCN(Cc3ccc(C(N)=O)cc3)CC2)nc2c1SCC2	4.8	43.6	1.1	5	> 165000	15.2	8.4	15.3	7.9	22.1	4.8	36.5	1.8	165000	3.3	3.3	66	3800	34200	selectivity ratio [25]: 9580; selectivity ratio [26]: 9520; selectivity ratio [27]: 17300; selectivity ratio [28]: 6590; selectivity ratio [29]: 4000; selectivity ratio [30]: 28900
Cc1cc(C#N)cc(C)c1Oc1nc(NC2CCN(Cc3ccc([N+](=O)[O-])cc3)CC2)nc2c1CSC2	11.5	1140			> 27100									27100			129	24	2340	
